# Experimental data: ChEMBL document CHEMBL2434875, “Novel nonsecosteroidal VDR agonists with phenyl-pyrrolyl pentane skeleton” (Eur J Med Chem, 2013)
# Activity calls are given as the source filed them. The rule behind the calls is not given here.
# System: Mus musculus
# Experiment: In vivo calcemic activity in ICR mouse assessed as serum calcium level at 5 ug/kg, sc administered for 7 days (reference value: 8.76 mg/dL)
# Assay type: ADME, organism-based
# Conditions: 0.005 mg/kg, 168 h
row,Activity,SMILES
1,12.14 mg/dL,C=C1/C(=C\C=C2/CCC[C@]3(C)[C@@H]([C@H](C)CC[C@@H](O)C(C)C)CC[C@@H]23)C[C@@H](O)C[C@@H]1O [TACALCITOL]

# Target: T1, Vitamin D3 receptor (Homo sapiens) (UniProt P11473)
# T1 sequence (whole entry): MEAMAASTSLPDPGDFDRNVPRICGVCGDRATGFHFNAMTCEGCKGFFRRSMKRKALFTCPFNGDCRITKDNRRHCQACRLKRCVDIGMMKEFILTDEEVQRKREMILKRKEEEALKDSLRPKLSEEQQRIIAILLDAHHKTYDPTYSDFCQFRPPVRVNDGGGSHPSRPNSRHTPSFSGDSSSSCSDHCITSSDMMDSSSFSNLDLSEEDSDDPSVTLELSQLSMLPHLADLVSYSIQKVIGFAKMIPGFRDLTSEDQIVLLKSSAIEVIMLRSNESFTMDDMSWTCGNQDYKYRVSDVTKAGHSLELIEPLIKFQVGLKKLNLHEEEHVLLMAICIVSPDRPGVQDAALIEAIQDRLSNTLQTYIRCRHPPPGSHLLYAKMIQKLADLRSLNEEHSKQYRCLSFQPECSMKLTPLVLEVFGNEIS
# Experiment: Agonist activity at VDR in human HL60 cells assessed as induction of cell differentiation at >50 uM after 96 hrs by NBT reduction assay
# Assay type: cell-based
# Conditions: HL-60
row,SMILES,Activity
1,CCn1c(C(=O)NCC(=O)O)ccc1C(CC)(CC)c1ccc(OCC(O)C(C)(C)C)c(C)c1 (stereo unspecified),inactive
2,CCn1c(C(=O)NCCCO)ccc1C(CC)(CC)c1ccc(OCC(O)C(C)(C)C)c(C)c1 (stereo unspecified),inactive

# Continued, values first:
row,Activity,SMILES
1,inactive,CCn1c(C(=O)NCCC(=O)OC)ccc1C(CC)(CC)c1ccc(OCC(=O)C(C)(C)C)c(C)c1
2,inactive,CCC(CC)(c1ccc(OCC(=O)C(C)(C)C)c(C)c1)c1ccc(C(=O)N[C@@H](C)C(=O)OC)n1C
3,inactive,CCn1c(C(=O)N[C@@H](C)C(=O)OC)ccc1C(CC)(CC)c1ccc(OCC(=O)C(C)(C)C)c(C)c1
4,inactive,CCC(CC)(c1ccc(OCC(O)C(C)(C)C)c(C)c1)c1ccc(C(=O)NCCO)n1C (stereo unspecified)
5,inactive,CCn1c(C(=O)N[C@@H](CC(=O)OC)C(=O)OC)ccc1C(CC)(CC)c1ccc(OCC(=O)C(C)(C)C)c(C)c1
6,inactive,CCC(CC)(c1ccc(OCC(=O)C(C)(C)C)c(C)c1)c1ccc(C(=O)N[C@@H](CC(=O)OC)C(=O)OC)n1C
7,inactive,CCC(CC)(c1ccc(OCC(O)C(C)(C)C)c(C)c1)c1ccc(C(=O)N[C@@H](C)C(=O)O)n1C (stereo partly specified)
8,inactive,CCn1c(C(=O)NCCC(=O)O)ccc1C(CC)(CC)c1ccc(OCC(=O)C(C)(C)C)c(C)c1
9,inactive,CCC(CC)(c1ccc(OCC(O)C(C)(C)C)c(C)c1)c1ccc(C(=O)N[C@@H](CC(=O)O)C(=O)O)n1C (stereo partly specified)
10,inactive,CCn1c(C(=O)N[C@@H](CC(=O)O)C(=O)O)ccc1C(CC)(CC)c1ccc(OCC(O)C(C)(C)C)c(C)c1 (stereo partly specified)
11,inactive,CCn1c(C(=O)N[C@@H](C)C(=O)O)ccc1C(CC)(CC)c1ccc(OCC(=O)C(C)(C)C)c(C)c1
12,inactive,CCC(CC)(c1ccc(OCC(=O)C(C)(C)C)c(C)c1)c1ccc(C(=O)NCCC(=O)O)n1C
13,inactive,CCC(CC)(c1ccc(OCC(=O)C(C)(C)C)c(C)c1)c1ccc(C(=O)NCC(=O)O)n1C
14,inactive,CCn1c(C(=O)NCC(=O)O)ccc1C(CC)(CC)c1ccc(OCC(=O)C(C)(C)C)c(C)c1
15,inactive,CCn1c(C(=O)N[C@@H](CC(=O)O)C(=O)O)ccc1C(CC)(CC)c1ccc(OCC(=O)C(C)(C)C)c(C)c1

# System: HaCaT
# Experiment: Cytotoxicity against human HaCaT cells at >50 uM after 48 hrs by MTT assay
# Assay type: functional, cell-based
# Conditions: not given
# Outline: (§1)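 HaCaT or MCF-7 cells grown 48 h at 37 °C, 5% CO₂, no medium change. MTT (5 mg/mL) with DMEM added, 4 h. Medium replaced by DMSO to dissolve formazan, A570 read. IC50 from log-linear dose regression. Compounds above 85% efficacy rescreened for the final IC50. Triplicate experiments.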
row,SMILES,growth inhibition (GI)
1,CCn1c(C(=O)NCC(=O)OC)ccc1C(CC)(CC)c1ccc(OCC(=O)C(C)(C)C)c(C)c1,inactive
2,CCC(CC)(c1ccc(OCC(O)C(C)(C)C)c(C)c1)c1ccc(C(=O)NCCCO)n1C (stereo unspecified),inactive
3,CCC(CC)(c1ccc(OCC(O)C(C)(C)C)c(C)c1)c1ccc(C(=O)NCCC(=O)O)n1C (stereo unspecified),inactive
4,CCn1c(C(=O)NCCC(=O)O)ccc1C(CC)(CC)c1ccc(OCC(O)C(C)(C)C)c(C)c1 (stereo unspecified),inactive
5,CCC(CC)(c1ccc(OCC(=O)C(C)(C)C)c(C)c1)c1ccc(C(=O)NCC(=O)OC)n1C,inactive
6,CCC(CC)(c1ccc(OCC(=O)C(C)(C)C)c(C)c1)c1ccc(C(=O)N[C@@H](CC(=O)O)C(=O)O)n1C,inactive
7,CCn1c(C(=O)N[C@@H](C)C(=O)O)ccc1C(CC)(CC)c1ccc(OCC(O)C(C)(C)C)c(C)c1 (stereo partly specified),inactive
8,CCC(CC)(c1ccc(OCC(=O)C(C)(C)C)c(C)c1)c1ccc(C(=O)N[C@@H](C)C(=O)O)n1C,inactive

# System: MCF7
# Experiment: Cytotoxicity against human MCF7 cells at >50 uM after 48 hrs by MTT assay
# Assay type: functional, cell-based
# Conditions: not given
# Outline: as §1
row,SMILES,growth inhibition (GI)
1,CCn1c(C(=O)NCC(=O)OC)ccc1C(CC)(CC)c1ccc(OCC(=O)C(C)(C)C)c(C)c1,inactive
2,CCC(CC)(c1ccc(OCC(O)C(C)(C)C)c(C)c1)c1ccc(C(=O)NCCC(=O)O)n1C (stereo unspecified),inactive
3,CCn1c(C(=O)NCCC(=O)O)ccc1C(CC)(CC)c1ccc(OCC(O)C(C)(C)C)c(C)c1 (stereo unspecified),inactive
4,CCC(CC)(c1ccc(OCC(=O)C(C)(C)C)c(C)c1)c1ccc(C(=O)NCC(=O)OC)n1C,inactive
5,CCC(CC)(c1ccc(OCC(O)C(C)(C)C)c(C)c1)c1ccc(C(=O)NCC(=O)O)n1C (stereo unspecified),inactive
6,CCC(CC)(c1ccc(OCC(O)C(C)(C)C)c(C)c1)c1ccc(C(=O)N[C@@H](C)CO)n1C (stereo partly specified),inactive
7,CCC(CC)(c1ccc(OCC(=O)C(C)(C)C)c(C)c1)c1ccc(C(=O)NCCC(=O)OC)n1C,inactive
8,CCC(CC)(c1ccc(OCC(=O)C(C)(C)C)c(C)c1)c1ccc(C(=O)N[C@@H](C)C(=O)O)n1C,inactive

# System: Mus musculus
# Experiment: In vivo calcemic activity in ICR mouse assessed as serum calcium level at 30 mg/kg, sc administered for 7 days (reference value: 8.76 mg/dL)
# Assay type: ADME, organism-based
# Parameters: dose 30 mg/kg, route subcutaneous
# Conditions: 168 h
row,Activity,SMILES
1,8.94 mg/dL,CCC(CC)(c1ccc(OCC(O)C(C)(C)C)c(C)c1)c1ccc(C(=O)N[C@H](CO)CCO)n1C (stereo partly specified)
2,9.08 mg/dL,CCn1c(C(=O)N[C@@H](C)CO)ccc1C(CC)(CC)c1ccc(OCC(O)C(C)(C)C)c(C)c1 (stereo partly specified)

# System: HaCaT
# Experiment: Cytotoxicity against human HaCaT cells after 48 hrs by MTT assay
# Assay type: functional, cell-based
# Conditions: not given
# Outline: as §1
row,SMILES,IC50
1,CCC(CC)(c1ccc(OCC(O)C(C)(C)C)c(C)c1)c1ccc(C(=O)N[C@H](CO)CCO)n1C (stereo partly specified),190 nM
2,CCn1c(C(=O)NCCO)ccc1C(CC)(CC)c1ccc(OCC(O)C(C)(C)C)c(C)c1 (stereo unspecified),2080 nM
3,CCn1c(C(=O)N[C@@H](C)CO)ccc1C(CC)(CC)c1ccc(OCC(O)C(C)(C)C)c(C)c1 (stereo partly specified),2060 nM
4,CCC(CC)(c1ccc(OCC(O)C(C)(C)C)c(C)c1)c1ccc(C(=O)NCC(=O)O)n1C (stereo unspecified),9810 nM
5,CCn1c(C(=O)N[C@H](CO)CCO)ccc1C(CC)(CC)c1ccc(OCC(O)C(C)(C)C)c(C)c1 (stereo partly specified),1250 nM
6,CCC(CC)(c1ccc(OCC(O)C(C)(C)C)c(C)c1)c1ccc(C(=O)N[C@@H](C)CO)n1C (stereo partly specified),15700 nM
7,CCC(CC)(c1ccc(OCC(=O)C(C)(C)C)c(C)c1)c1ccc(C(=O)NCCC(=O)OC)n1C,28900 nM
8,C=C1/C(=C\C=C2/CCC[C@]3(C)[C@@H]([C@H](C)CC[C@@H](O)C(C)C)CC[C@@H]23)C[C@@H](O)C[C@@H]1O [TACALCITOL],2070 nM

# System: MCF7
# Experiment: Cytotoxicity against human MCF7 cells after 48 hrs by MTT assay
# Assay type: functional, cell-based
# Conditions: MCF7, 48 h
# Outline: as §1
row,SMILES,IC50
1,CCC(CC)(c1ccc(OCC(O)C(C)(C)C)c(C)c1)c1ccc(C(=O)N[C@H](CO)CCO)n1C (stereo partly specified),7.83 nM
2,CCC(CC)(c1ccc(OCC(O)C(C)(C)C)c(C)c1)c1ccc(C(=O)NCCCO)n1C (stereo unspecified),16400 nM
3,CCn1c(C(=O)NCCO)ccc1C(CC)(CC)c1ccc(OCC(O)C(C)(C)C)c(C)c1 (stereo unspecified),1810 nM
4,CCn1c(C(=O)N[C@@H](C)CO)ccc1C(CC)(CC)c1ccc(OCC(O)C(C)(C)C)c(C)c1 (stereo partly specified),307 nM
5,CCn1c(C(=O)N[C@H](CO)CCO)ccc1C(CC)(CC)c1ccc(OCC(O)C(C)(C)C)c(C)c1 (stereo partly specified),300 nM
6,C=C1/C(=C\C=C2/CCC[C@]3(C)[C@@H]([C@H](C)CC[C@@H](O)C(C)C)CC[C@@H]23)C[C@@H](O)C[C@@H]1O [TACALCITOL],57 nM
7,CCC(CC)(c1ccc(OCC(=O)C(C)(C)C)c(C)c1)c1ccc(C(=O)N[C@@H](CC(=O)O)C(=O)O)n1C,160 nM
8,CCn1c(C(=O)N[C@@H](C)C(=O)O)ccc1C(CC)(CC)c1ccc(OCC(O)C(C)(C)C)c(C)c1 (stereo partly specified),180 nM

# System: Mus musculus
# Experiment: In vivo calcemic activity in ICR mouse assessed as serum calcium level at 0.5 mg/kg, sc administered for 7 days (reference value: 8.76 mg/dL)
# Assay type: ADME, organism-based
# Parameters: dose 0.5 mg/kg, route subcutaneous
# Conditions: 168 h
row,Activity,SMILES
1,8.91 mg/dL,CCC(CC)(c1ccc(OCC(O)C(C)(C)C)c(C)c1)c1ccc(C(=O)N[C@H](CO)CCO)n1C (stereo partly specified)
2,8.09 mg/dL,CCn1c(C(=O)N[C@@H](C)CO)ccc1C(CC)(CC)c1ccc(OCC(O)C(C)(C)C)c(C)c1 (stereo partly specified)

# System: Mus musculus
# Experiment: In vivo calcemic activity in ICR mouse assessed as serum calcium level at 10 mg/kg, sc administered for 7 days (reference value: 8.76 mg/dL)
# Assay type: ADME, organism-based
# Parameters: dose 10 mg/kg, route subcutaneous
# Conditions: 168 h
row,Activity,SMILES
1,9.29 mg/dL,CCC(CC)(c1ccc(OCC(O)C(C)(C)C)c(C)c1)c1ccc(C(=O)N[C@H](CO)CCO)n1C (stereo partly specified)
2,8.3 mg/dL,CCn1c(C(=O)N[C@@H](C)CO)ccc1C(CC)(CC)c1ccc(OCC(O)C(C)(C)C)c(C)c1 (stereo partly specified)
